This is a sample that favours compounds with a hit; in the whole collection about 1.4% have one here.
GSH bead fluor: compound fluorescence on glutathione beads, profiling panel, artefact control, biophysical, 488/530 nm, flow cytometry | GSH beads flow cytometry, compound fluorescence 488/530 nm; hits give high values | fluorescence (KMESF) at 10 µM | 0.25% of 190,000 active | AID 1776, 2009; in the data active means fluorescence above about 89;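 further: glutathione beads carrying GST-tagged Bcl family fusion proteins plus one bare bead set; values are compound well signal with DMSO vehicle wells as background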
Avidin fluor: green autofluorescence of compounds with avidin beads – biophysical, 488/530 nm, flow cytometry, artefact control, profiling panel. compound fluorescence 488/530 nm; hits give high values. fluorescence (KMESF) at 10 µM. 0.38% of 220,000 active. AID 1775, 2009; in the data active means fluorescence above about 47
NCF1 inh: p47phox/p22phox peptide binding inhibitors, primary screen, biochemical, uHTS, NADPH oxidase regulatory subunit; fluorescence polarization, 2 h; Neutrophil cytosol factor 1 (Homo sapiens), P14598; AID 1274, 2008; 0.53% of 220,000 active; inhibition, % at 24.7 µM;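 active means inhibition above about 30%, limit read from the data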;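 further: 0% = p47phox with labelled peptide and 100% = labelled peptide alone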
Diaph act CS: compounds boosting diaphorase resazurin reduction – biochemical, uHTS, resorufin fluorescence, counter-screen for diaphorase-coupled primary assays, primary screen; activation factor at 20 µM; Diaphorase/resazurin coupled assay, 16 min; hits give high values; 1 = vehicle wells, 0 = NADH-free wells; 0.005% of 190,000 active;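 active means diaphorase activity raised at least twofold by the compound at 20 µM; inactive means activation factor below 2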
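Test system: Clostridium kluyveri diaphorase, purified enzyme; input: enzyme 0.07 U/mL final; buffer or medium: 50 mM HEPES pH 7.4 with 4.542 mM MgCl2, 0.005% Tween 20; also added: 0.114 mM NADH and 0.1 mM resazurin, final amounts; schedule: 16 min enzyme reaction, ambient temperature; technique: fluorescence of resorufin, 544 nm excitation, 590 nm emission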
PMI act: activators of human PMI, primary screen, biochemical, fluorescence intensity, near-Km mannose 6-phosphate; AID 1214, 2008; 0.005% of 190,000 active; purified human PMI, coupled resazurin fluorescence, 20 min; hits give high values; 1 = vehicle control, 0 substrate-free wells; activation factor at 20 µM; Mannose-6-phosphate isomerase (Homo sapiens), P34949;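 active means activation factor of 2 or more at 20 µM, relative to plate controls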
Target sequence (P34949 whole entry, looked up): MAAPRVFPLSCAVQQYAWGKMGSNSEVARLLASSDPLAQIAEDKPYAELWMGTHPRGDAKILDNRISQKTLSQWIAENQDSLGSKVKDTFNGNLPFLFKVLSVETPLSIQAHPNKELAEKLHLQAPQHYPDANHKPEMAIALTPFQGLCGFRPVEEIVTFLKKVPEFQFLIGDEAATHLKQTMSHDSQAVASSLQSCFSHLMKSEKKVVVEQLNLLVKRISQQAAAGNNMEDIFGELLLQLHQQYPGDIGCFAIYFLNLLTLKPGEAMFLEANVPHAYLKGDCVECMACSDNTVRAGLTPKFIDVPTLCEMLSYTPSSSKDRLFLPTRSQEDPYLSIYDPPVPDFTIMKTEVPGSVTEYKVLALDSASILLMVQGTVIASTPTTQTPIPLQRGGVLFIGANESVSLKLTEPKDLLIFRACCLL
PMI act hi M6P: human PMI activators, high substrate, primary screen, biochemical, fluorescence intensity, near-saturating mannose 6-phosphate; AID 1216, 2008; activation factor at 20 µM; coupled PMI enzyme assay, resazurin fluorescence, 20 min; hits give high values; 1 = untreated enzyme, 0 = substrate-free blank; Mannose-6-phosphate isomerase (Homo sapiens), P34949; 0.34% of 190,000 active;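 active means activation factor of 2 or more at 20 µM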
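Material: human phosphomannose isomerase with PGI, G6PDH, diaphorase coupling enzymes. Quantity: 15 ng/mL PMI. Medium: HEPES pH 7.4 buffer with MgCl2 and Tween-20. Reagent: Near-saturating mannose-6-phosphate, 1.0 mM. Compound: 20 µM single dose. Times: enzyme reaction with compound 20 min at room temperature. Detection: resorufin fluorescence at Ex 544/Em 590 nm.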
* marks the source's active call; other numbers are inactive results.

How did CC(C)(C)c1cc(C(=O)Nc2ccccc2)ccn1 do in these assays?
GSH bead fluor: 103*; Avidin fluor: 4; NCF1 inh: -1; Diaph act CS: 0.9; PMI act: 1; PMI act hi M6P: 0.9

Results for COc1ccc(N2C(=O)C3CCCN3C2=O)cc1 (centres undefined) ?
GSH bead fluor: 17; Avidin fluor: 65*; NCF1 inh: -7; Diaph act CS: 1; PMI act: 1; PMI act hi M6P: 1.1

What do the screens show for `CSc1nccc(Nc2ccccc2)c1C#N`?
GSH bead fluor: 15; Avidin fluor: 6; NCF1 inh: -2; Diaph act CS: 0.9; PMI act: 1; PMI act hi M6P: 1

What do the screens show for `O=C(CSc1ccc(Cl)cc1)Nc1ccc(N2CCN(C(=O)c3ccco3)CC2)cc1`?
GSH bead fluor: 32; Avidin fluor: 8; NCF1 inh: -6; Diaph act CS: 0.9; PMI act: 0.9; PMI act hi M6P: 0.9

What do the screens show for `COC(CN1CCc2c(C)nc3c(C#N)cnn3c21)OC`?
GSH bead fluor: 12; Avidin fluor: 9; NCF1 inh: -9; Diaph act CS: 0.9; PMI act: 1.1; PMI act hi M6P: 1

Results for COc1ccc(C(=O)N2CC3(C)CC2CC(C)(C)C3)cc1 (centres undefined) ?
GSH bead fluor: 28; Avidin fluor: 13; NCF1 inh: 56*; Diaph act CS: 0.9; PMI act: 0.9; PMI act hi M6P: 0.9

Results for COc1cccc(C(=O)NNC(=O)c2ccccc2-n2cccc2)c1 ?
GSH bead fluor: 17; Avidin fluor: 8; NCF1 inh: -7; Diaph act CS: 0.9; PMI act: 1; PMI act hi M6P: 1

What do the screens show for `O=C(CSc1nnc(-c2c[nH]c3ccccc23)o1)N1CCCCC1`?
GSH bead fluor: 24; Avidin fluor: 57*; NCF1 inh: -22; Diaph act CS: 0.7; PMI act: 0.9; PMI act hi M6P: 1

What do the screens show for `Cc1c(Cc2ccccc2)sc(N)c1C(N)=O`?
GSH bead fluor: 10; Avidin fluor: 9; NCF1 inh: -7; Diaph act CS: 0.8; PMI act: 1; PMI act hi M6P: 1.3

Results for Cc1nc2ccc(NC(=O)N(C(C)C)C(C)C)cc2s1 ?
GSH bead fluor: 12; Avidin fluor: 82*; NCF1 inh: -1; Diaph act CS: 0.9; PMI act: 1; PMI act hi M6P: 0.9

Results for O=C(O)c1ccccc1C(=O)NNc1ccc(Cl)cc1 ?
GSH bead fluor: 39; Avidin fluor: 11; NCF1 inh: -2; Diaph act CS: 1; PMI act: 1.6; PMI act hi M6P: 2.4*

How did Cc1ccc(C2SCC(C(=O)O)N2C(=O)c2ccc(F)cc2)cc1 (centres undefined) do in these assays?
GSH bead fluor: 12; Avidin fluor: 4; NCF1 inh: -5; Diaph act CS: 0.9; PMI act: 1.1; PMI act hi M6P: 1.1

What do the screens show for `Cc1cc(N2CCOCC2)nc(C(C)C)n1`?
GSH bead fluor: 12; Avidin fluor: 9; NCF1 inh: -4; Diaph act CS: 0.9; PMI act: 1.1; PMI act hi M6P: 0.9

What do the screens show for `CCOC(=O)N1CCC(N(CCN(C)C)C(=S)Nc2cc(Cl)cc(Cl)c2)CC1`?
GSH bead fluor: 24; Avidin fluor: 9; NCF1 inh: -11; Diaph act CS: 1.2; PMI act: 1.1; PMI act hi M6P: 1.1

What do the screens show for `CCOC(=O)NC(=O)CSc1nnnn1-c1ccccc1`?
GSH bead fluor: 30; Avidin fluor: 109*; NCF1 inh: -12; Diaph act CS: 1; PMI act: 0.9; PMI act hi M6P: 0.9

How did O=C(c1ccc(NS(=O)(=O)c2cccs2)cc1)N1CCN(c2ccccc2Cl)CC1 do in these assays?
GSH bead fluor: 14; Avidin fluor: 9; NCF1 inh: -35; Diaph act CS: 0.8; PMI act: 0.8; PMI act hi M6P: 0.9

Results for Cc1c(Cl)cccc1Nc1nc(N)nc(CN2CCc3ccccc3C2)n1 ?
GSH bead fluor: 27; Avidin fluor: 4; NCF1 inh: -9; Diaph act CS: 1; PMI act: 0.9; PMI act hi M6P: 1.1

What do the screens show for `CCC(=O)Nc1cc(-c2nn(CC(=O)N3CCCCC3)c(=O)c3ccccc23)ccc1N1CCOCC1`?
GSH bead fluor: 34; Avidin fluor: 143*; NCF1 inh: -15; Diaph act CS: 0.8; PMI act: 0.9; PMI act hi M6P: 0.9

Results for COc1cccc(OCc2nnc(SCC(=O)N3c4ccccc4Sc4ccc(Cl)cc43)o2)c1 ?
GSH bead fluor: 10; Avidin fluor: 5; NCF1 inh: -8; Diaph act CS: 0.9; PMI act: 0.9; PMI act hi M6P: 0.9

Results for CCC(CC)C(=O)N1CCN(c2ccccc2)CC1 ?
GSH bead fluor: 9; Avidin fluor: 10; NCF1 inh: -9; Diaph act CS: 0.9; PMI act: 1.8; PMI act hi M6P: 2.8*

What do the screens show for `C/C(=N\NC(=O)c1ccc(Cl)cc1)c1cccs1`?
GSH bead fluor: 24; Avidin fluor: 26; NCF1 inh: 38*; Diaph act CS: 0.9; PMI act: 1; PMI act hi M6P: 0.9

How did C=CCn1c(SCC(=O)Nc2cc(OC)c(NC(=O)c3ccco3)cc2OC)nnc1-c1ccncc1 do in these assays?
GSH bead fluor: 10; Avidin fluor: 22; NCF1 inh: 14; Diaph act CS: 0.9; PMI act: 1; PMI act hi M6P: 1

What do the screens show for `O=C1CN(c2nc(-c3cccs3)nc3sc4c(c23)CCCC4)CCN1`?
GSH bead fluor: 14; Avidin fluor: 10; NCF1 inh: -34; Diaph act CS: 0.7; PMI act: 1.5; PMI act hi M6P: 2.2*

How did CN(C)/C=N/c1c(C#N)cnn1-c1ccccc1 do in these assays?
GSH bead fluor: 34; Avidin fluor: 10; NCF1 inh: -9; Diaph act CS: 0.9; PMI act: 1.1; PMI act hi M6P: 1

How did Cc1cc(C(=O)N/N=C/c2ccc([N+](=O)[O-])o2)c(C)o1 do in these assays?
Avidin fluor: 7; NCF1 inh: 56*

What do the screens show for `c1ccc(Nc2nc(N3CCCCC3)nc(N3CCCCC3)n2)cc1`?
GSH bead fluor: 25; Avidin fluor: 25; NCF1 inh: -18; Diaph act CS: 0.8; PMI act: 0.9; PMI act hi M6P: 0.9

Results for CC1Cc2ccccc2N1C(=O)CN1C(=O)C(=O)N(Cc2ccccc2)C1=O (centres undefined) ?
GSH bead fluor: 260*; Avidin fluor: 7; NCF1 inh: -11; Diaph act CS: 1; PMI act: 1.1; PMI act hi M6P: 1

Results for CC(=O)N1CCN(CC(=O)c2ccc(Br)cc2)CC1 ?
GSH bead fluor: 5; Avidin fluor: 1; NCF1 inh: -2; Diaph act CS: 0.9; PMI act: 1.8; PMI act hi M6P: 2.4*

Bioassay records from PubChem BioAssay.
